According to ChEMBL document CHEMBL1139366, “Non-peptide macrocyclic histone deacetylase inhibitors” (J Med Chem, 2009):

Columns and labels:
DU-145 = test: Cytotoxicity against human DU145 cells after 72 hrs by trypan blue exclusion assay; type: functional, cell-based; details: DU-145, 72 h
In short: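 DU-145 prostate cancer cells kept in recommended complete medium at 37 °C, 5% CO₂, passaged 24 h before dosing. Compounds taken from 10 mM DMSO stocks and diluted in DMSO plus fresh medium, final DMSO 0.1%; control wells got fresh medium only. Viability read by trypan blue staining after 72 h. EC₅₀ = concentration giving 50% loss of viability, from duplicate of four simultaneous experiments.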

SK-MES-1 = test: Cytotoxicity against human SKMES1 cells after 72 hrs by trypan blue exclusion assay; type: functional, cell-based; details: SK-MES-1, 72 h
HMEC = test: Cytotoxicity against HMEC after 72 hrs by trypan blue exclusion assay; type: ADME, cell-based; details: Homo sapiens
[1] = target: T1, Protein deacetylase HDAC6 (Homo sapiens, UniProt Q9UBN7); test: Inhibition of HDAC6 from human HeLa cells nuclear extract by cell free fluorimetric assay
T1 sequence (Q9UBN7 whole entry): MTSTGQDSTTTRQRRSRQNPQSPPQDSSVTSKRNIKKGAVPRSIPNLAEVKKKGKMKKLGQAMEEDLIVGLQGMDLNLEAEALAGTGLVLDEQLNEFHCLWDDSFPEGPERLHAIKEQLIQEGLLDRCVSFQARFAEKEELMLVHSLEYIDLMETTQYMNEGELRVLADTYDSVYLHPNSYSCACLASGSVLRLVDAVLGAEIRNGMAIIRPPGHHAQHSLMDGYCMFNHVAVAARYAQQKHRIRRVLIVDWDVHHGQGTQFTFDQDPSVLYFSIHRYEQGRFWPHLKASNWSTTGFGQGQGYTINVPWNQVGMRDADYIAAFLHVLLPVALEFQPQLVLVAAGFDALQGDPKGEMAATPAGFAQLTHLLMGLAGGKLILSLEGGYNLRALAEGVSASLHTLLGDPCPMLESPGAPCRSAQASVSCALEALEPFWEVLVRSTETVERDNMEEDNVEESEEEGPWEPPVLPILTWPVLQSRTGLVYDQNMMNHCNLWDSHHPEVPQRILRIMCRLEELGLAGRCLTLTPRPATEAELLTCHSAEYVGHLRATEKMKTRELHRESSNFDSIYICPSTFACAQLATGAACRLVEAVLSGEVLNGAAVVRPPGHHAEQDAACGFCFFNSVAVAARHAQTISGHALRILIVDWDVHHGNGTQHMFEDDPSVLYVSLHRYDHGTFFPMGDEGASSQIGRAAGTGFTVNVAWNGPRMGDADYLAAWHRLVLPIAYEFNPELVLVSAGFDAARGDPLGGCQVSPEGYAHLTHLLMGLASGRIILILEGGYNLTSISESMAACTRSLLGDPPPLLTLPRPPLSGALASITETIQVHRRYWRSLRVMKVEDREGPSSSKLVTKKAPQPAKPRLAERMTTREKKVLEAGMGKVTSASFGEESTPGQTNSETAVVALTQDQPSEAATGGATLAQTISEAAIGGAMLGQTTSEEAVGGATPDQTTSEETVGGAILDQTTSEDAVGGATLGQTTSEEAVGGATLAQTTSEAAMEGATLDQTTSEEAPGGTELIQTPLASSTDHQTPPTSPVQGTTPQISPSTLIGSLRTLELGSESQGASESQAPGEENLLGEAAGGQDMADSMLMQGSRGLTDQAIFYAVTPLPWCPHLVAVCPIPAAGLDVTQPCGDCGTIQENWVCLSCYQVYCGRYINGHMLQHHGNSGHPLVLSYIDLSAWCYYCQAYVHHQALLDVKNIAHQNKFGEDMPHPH

[2] = Cytotoxicity against human primary lung fibroblasts after 72 hrs by trypan blue exclusion assay; type: ADME, cell-based; details: Fibroblast
Histone deacetylase 8 = target: T2, Histone deacetylase 8 (Homo sapiens, UniProt Q9BY41); test: Inhibition of HDAC8 from human HeLa cells nuclear extract by cell free fluorimetric assay
T2 sequence (Q9BY41 whole entry): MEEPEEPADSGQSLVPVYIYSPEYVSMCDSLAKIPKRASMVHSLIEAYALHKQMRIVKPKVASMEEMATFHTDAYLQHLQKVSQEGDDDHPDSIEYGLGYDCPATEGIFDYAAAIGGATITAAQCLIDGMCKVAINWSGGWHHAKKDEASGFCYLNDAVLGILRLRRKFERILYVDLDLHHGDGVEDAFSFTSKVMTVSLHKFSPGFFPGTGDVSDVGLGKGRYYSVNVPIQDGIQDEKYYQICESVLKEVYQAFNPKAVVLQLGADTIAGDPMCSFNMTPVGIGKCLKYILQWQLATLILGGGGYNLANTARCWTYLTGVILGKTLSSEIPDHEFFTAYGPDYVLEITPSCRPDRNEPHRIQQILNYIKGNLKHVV

[3] = target: Histone deacetylase (HDAC1 and HDAC2) (Homo sapiens, UniProt Q13547+Q92769); test: Inhibition of HDAC1/2 from human HeLa cells nuclear extract by cell free fluorimetric assay; type: cell-based
NCI-H69 = test: Cytotoxicity against human NCI-H69 cells after 72 hrs by trypan blue exclusion assay; type: functional, cell-based; details: NCI-H69, 72 h

With `CC[C@H]1OC(=O)[C@H](C)[C@@H](O[C@H]2C[C@@](C)(OC)[C@@H](O)[C@H](C)O2)[C@H](C)[C@@H](O[C@@H]2O[C@H](C)C[C@H](N(C)Cc3ccc(-c4cn(CCCCCCC(=O)NO)nn4)cc3)[C@H]2O)[C@](C)(O)C[C@@H](C)CN(C)[C@H](C)[C@@H](O)[C@]1(C)O` the EC50 (DU-145) was 1.88 µM, the EC50 (SK-MES-1) was 2.33 µM and the EC50 (HMEC) was > 10 µM. The IC50 [1] was 0.078 µM, the EC50 [2] was > 10 µM and the IC50 (Histone deacetylase 8) was 0.994 µM. For the same compound, the IC50 [3] was 0.0139 µM and the EC50 (NCI-H69) was 3.45 µM.
With `CC[C@H]1OC(=O)[C@H](C)[C@@H](O)[C@H](C)[C@@H](O[C@@H]2O[C@H](C)C[C@H](N(C)Cc3ccc(-c4cn(CCCCCCC(=O)NO)nn4)cc3)[C@H]2O)[C@](C)(O)C[C@@H](C)CN(C)[C@H](C)[C@@H](O)[C@]1(C)O` the EC50 (DU-145) was 1.97 µM, the EC50 (SK-MES-1) was 2.56 µM and the EC50 (HMEC) was > 10 µM. The IC50 [1] was 0.117 µM, the EC50 [2] was > 10 µM and the IC50 (Histone deacetylase 8) was 1.02 µM. The IC50 [3] was 0.0106 µM and the EC50 (NCI-H69) was 3.01 µM.
For `CC[C@H]1OC(=O)[C@H](C)[C@@H](O)[C@H](C)[C@@H](O[C@@H]2O[C@H](C)C[C@H](N(C)Cc3ccc(-c4cn(CCCCCCC(=O)NO)nn4)cc3)[C@H]2O)[C@](C)(OC)C[C@@H](C)C(=O)[C@H](C)[C@@H](O)[C@]1(C)O`, the EC50 (DU-145) was 1.05 µM, the EC50 (SK-MES-1) was 1.28 µM and the EC50 (HMEC) was > 10 µM. For the same compound, the IC50 [1] was 0.148 µM, the EC50 [2] was > 10 µM and the IC50 [3] was 0.0019 µM. The EC50 (NCI-H69) was 1.49 µM.
With `CC[C@H]1OC(=O)[C@H](C)[C@@H](O[C@H]2C[C@@](C)(OC)[C@@H](O)[C@H](C)O2)[C@H](C)[C@@H](O[C@@H]2O[C@H](C)C[C@H](N(C)Cc3ccc(-c4cn(CCCCCCC(=O)NO)nn4)cc3)[C@H]2O)[C@](C)(OC)C[C@@H](C)C(=O)[C@H](C)[C@@H](O)[C@]1(C)O` the EC50 (DU-145) was 1.12 µM, the EC50 (SK-MES-1) was 1.33 µM and the EC50 (HMEC) was > 10 µM. The IC50 [1] was 0.0893 µM, the EC50 [2] was > 10 µM and the IC50 [3] was 0.0041 µM. It also gave an EC50 (NCI-H69) of 1.45 µM.
